What was measured:
[1] = tested on: Mus musculus; assay: Toxicity in mouse allografted with mouse L1210 cells assessed as survival at 50 mg/kg; assay type: organism-based; design: dose 50 mg/kg; conditions: in vivo
How it was run: (§1)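 Mice bearing L1210 leukemia, six per dose group, given compound as a suspension across a range of mg/kg doses. Antitumor read-out is T/C, with cures per group recorded. Toxicity is judged by body weight loss, with loss over 4 g flagged.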

[2] = tested on: Mus musculus; assay: Toxicity in mouse allografted with mouse L1210 cells assessed as survival at 25 mg/kg; assay type: organism-based; design: dose 25 mg/kg; conditions: in vivo; how it was run: as §1
[3] = tested on: Mus musculus; assay: Toxicity in mouse allografted with mouse L1210 cells assessed as change in body weight at 100 mg/kg relative to control; assay type: organism-based; design: dose 100 mg/kg; conditions: in vivo; how it was run: as §1
[4] = tested on: Mus musculus; assay: Toxicity in mouse allografted with mouse L1210 cells assessed as change in body weight at 50 mg/kg relative to control; assay type: organism-based; design: dose 50 mg/kg; conditions: in vivo; how it was run: as §1
[5] = tested on: Mus musculus; assay: Toxicity in mouse allografted with mouse L1210 cells assessed as change in body weight at 25 mg/kg relative to control; assay type: organism-based; design: dose 25 mg/kg; conditions: in vivo; how it was run: as §1
[6] = tested on: Mus musculus; assay: Toxicity in mouse allografted with mouse L1210 cells assessed as change in body weight at 12.5 mg/kg relative to control; assay type: organism-based; design: dose 12.5 mg/kg; conditions: in vivo; how it was run: as §1
[7] = tested on: Mus musculus; assay: Toxicity in mouse allografted with mouse L1210 cells assessed as change in body weight at 6.25 mg/kg relative to control; assay type: organism-based; design: dose 6.25 mg/kg; conditions: in vivo; how it was run: as §1
[8] = tested on: L1210; assay: Antitumor activity against mouse L1210 cells allografted in mouse assessed as tumor growth inhibition at 50 mg/kg relative to control; assay type: functional; how it was run: as §1
[9] = tested on: L1210; assay: Antitumor activity against mouse L1210 cells allografted in mouse assessed as tumor growth inhibition at 25 mg/kg relative to control; assay type: functional; how it was run: as §1
[10] = tested on: L1210; assay: Antitumor activity against mouse L1210 cells allografted in mouse assessed as tumor growth inhibition at 12.5 mg/kg relative to control; assay type: functional; how it was run: as §1
[11] = tested on: L1210; assay: Antitumor activity against mouse L1210 cells allografted in mouse assessed as tumor growth inhibition at 6.25 mg/kg relative to control; assay type: functional
How it was run: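 L1210 leukemia in mice, six per group; compound given as a suspension across a range of dose levels; activity expressed as T/C, with cures and weight loss recorded.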

[12] = tested on: Mus musculus; assay: Toxicity in mouse allografted with mouse L1210 cells assessed as survival at 12.5 mg/kg; assay type: organism-based; design: dose 12.5 mg/kg; conditions: in vivo; how it was run: as §1
[13] = tested on: Mus musculus; assay: Toxicity in mouse allografted with mouse L1210 cells assessed as survival at 6.25 mg/kg; assay type: organism-based; design: dose 6.25 mg/kg; conditions: in vivo; how it was run: as §1
[14] = organism: Rattus norvegicus; assay: Inhibition of prolactin release in rat at 10 ug relative to control; assay type: functional
[15] = tested on: Mus musculus; assay: Toxicity in mouse allografted with mouse L1210 cells assessed as survival at 400 mg/kg; assay type: organism-based; design: dose 400 mg/kg; conditions: in vivo; how it was run: as §1
[16] = tested on: Mus musculus; assay: Toxicity in mouse allografted with mouse L1210 cells assessed as survival at 200 mg/kg; assay type: organism-based; design: dose 200 mg/kg; conditions: in vivo; how it was run: as §1
[17] = tested on: Mus musculus; assay: Toxicity in mouse allografted with mouse L1210 cells assessed as survival at 100 mg/kg; assay type: organism-based; design: dose 100 mg/kg; conditions: in vivo; how it was run: as §1
[18] = tested on: Mus musculus; assay: Toxicity in mouse allografted with mouse L1210 cells assessed as change in body weight at 400 mg/kg relative to control; assay type: organism-based; design: dose 400 mg/kg; conditions: in vivo; how it was run: as §1
[19] = tested on: Mus musculus; assay: Toxicity in mouse allografted with mouse L1210 cells assessed as change in body weight at 200 mg/kg relative to control; assay type: organism-based; design: dose 200 mg/kg; conditions: in vivo; how it was run: as §1
[20] = tested on: L1210; assay: Antitumor activity against mouse L1210 cells allografted in mouse assessed as tumor growth inhibition at 200 mg/kg relative to control; assay type: functional; how it was run: as §1
[21] = tested on: L1210; assay: Antitumor activity against mouse L1210 cells allografted in mouse assessed as tumor growth inhibition at 100 mg/kg relative to control; assay type: functional; how it was run: as §1
[22] = tested on: Mus musculus; assay: Toxicity in mouse allografted with mouse P388 cells assessed as survival at 100 mg/kg; assay type: organism-based; design: dose 100 mg/kg; conditions: in vivo
[23] = tested on: Mus musculus; assay: Toxicity in mouse allografted with mouse P388 cells assessed as survival at 50 mg/kg; assay type: organism-based; design: dose 50 mg/kg; conditions: in vivo
[24] = tested on: Mus musculus; assay: Toxicity in mouse allografted with mouse P388 cells assessed as survival at 25 mg/kg; assay type: organism-based; design: dose 25 mg/kg; conditions: in vivo
[25] = tested on: Mus musculus; assay: Toxicity in mouse allografted with mouse P388 cells assessed as change in body weight at 100 mg/kg relative to control; assay type: organism-based; design: dose 100 mg/kg; conditions: in vivo
[26] = tested on: Mus musculus; assay: Toxicity in mouse allografted with mouse P388 cells assessed as change in body weight at 50 mg/kg relative to control; assay type: organism-based; design: dose 50 mg/kg; conditions: in vivo
[27] = tested on: Mus musculus; assay: Toxicity in mouse allografted with mouse P388 cells assessed as change in body weight at 25 mg/kg relative to control; assay type: organism-based; design: dose 25 mg/kg; conditions: in vivo
[28] = tested on: P388; assay: Antitumor activity against mouse P388 cells allografted in mouse assessed as tumor growth inhibition at 100 mg/kg relative to control; assay type: functional
[29] = tested on: P388; assay: Antitumor activity against mouse P388 cells allografted in mouse assessed as tumor growth inhibition at 50 mg/kg relative to control; assay type: functional
[30] = tested on: P388; assay: Antitumor activity against mouse P388 cells allografted in mouse assessed as tumor growth inhibition at 25 mg/kg relative to control; assay type: functional
[31] = tested on: L1210; assay: Antitumor activity against mouse L1210 cells allografted in mouse assessed as tumor growth inhibition at 400 mg/kg relative to control; assay type: functional; how it was run: as §1

| Compound | Activity [1] | Activity [2] | Activity [3] | Activity [4] | Activity [5] | Activity [6] | T/C [8] | T/C [9] | T/C [10] | inhibition (INH) [14] | further results |
| --- | --- | --- | --- | --- | --- | --- | --- | --- | --- | --- | --- |
| C[C@H]1CC[C@H](NC(=O)N(CCCl)N=O)CC1 | Non-toxic | Non-toxic | -6.6 g | -4.8 g | -3.4 g | -0.2 g | 327% | 301% | 256% |  | Activity [7]: 0.4 g; T/C [11]: 187%; Activity [12]: Not Active; Activity [13]: Non-toxic |
| CN1C[C@H](N)C[C@@H]2c3cccc4[nH]cc(c34)C[C@H]21 |  |  |  |  |  |  |  |  |  | 57% |  |
| CN1C[C@H](NC(=O)N(CCCl)N=O)C[C@@H]2c3cccc4[nH]cc(c34)C[C@H]21 | Non-toxic | Non-toxic | -4 g | -2.8 g | -1.4 g | -1.2 g | 154% | 137% | 119% | 28% | Activity [15]: Non-toxic; Activity [16]: Non-toxic; Activity [17]: Non-toxic; Activity [18]: -7.6 g; Activity [19]: -6 g; T/C [20]: 390%; T/C [21]: 248% |
| CN1C[C@H](NC(=O)N(CCCl)N=O)C[C@@H]2c3cccc4c3c(cn4N=O)C[C@H]21 | Non-toxic | Non-toxic | -3.4 g | -2.2 g | -1.8 g | -1.2 g | 121% | 117% | 105% | 17% | Activity [22]: Non-toxic; Activity [23]: Non-toxic; Activity [24]: Non-toxic; Activity [15]: Non-toxic; Activity [16]: Non-toxic; Activity [17]: Non-toxic; Activity [25]: -1.8 g; Activity [26]: 0 g; Activity [27]: -0.4 g; Activity [18]: -6.4 g; Activity [19]: -5.2 g; T/C [28]: 201%; T/C [29]: 166%; T/C [30]: 137%; T/C [31]: 289%; T/C [20]: 164%; T/C [21]: 144% |
| CN1CC(CO)=C[C@@H]2c3cccc4c3c(cn4N=O)C[C@H]21 |  |  |  |  |  |  |  |  |  | 36% |  |
| CN1CC(COC(=O)NCCCl)=C[C@@H]2c3cccc4[nH]cc(c34)C[C@H]21 |  |  |  |  |  |  |  |  |  | 87% |  |
| CN1CC(CO)=C[C@@H]2c3cccc4[nH]cc(c34)C[C@H]21 |  |  |  |  |  |  |  |  |  | 71% |  |
| CC(C)[C@H]1C(=O)N2CCC[C@H]2[C@]2(O)O[C@](NC(=O)[C@@H]3C=C4c5cccc6[nH]cc(c56)C[C@H]4N(C)C3)(C(C)C)C(=O)N12 [ERGOCORNINE] |  |  |  |  |  |  |  |  |  | 88% |  |
| CN1C[C@H](CC#N)C[C@@H]2c3cccc4[nH]c(Cl)c(c34)C[C@H]21 [LERGOTRILE] |  |  |  |  |  |  |  |  |  | 71% |  |

Source: ChEMBL document CHEMBL3228007, “Ergot alkaloids. Synthesis of nitrosourea derivatives of ergolines as potential anticancer agents” (J Med Chem, 1979)
